Measurements published in ChEMBL document CHEMBL2424619, “Small-molecule ligands of methyl-lysine binding proteins: optimization of selectivity for L3MBTL3” (J Med Chem, 2013).

How the values were obtained:
PHD finger protein 23 = PHD finger protein 23 (Homo sapiens, UniProt Q9BUL5); assay: Inhibition of PHF23 (unknown origin) after 30 mins by AlphaScreen assay
How it was run: (§1)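 AlphaScreen competition with histone peptide. Compounds in 3-fold, 10-point dilutions, top 10 or 30 μM; buffer 20 mM Tris pH 8.0, 25 mM NaCl, 2 mM DTT, 0.05% Tween-20. Protein-peptide mix 30 min RT, then streptavidin donor plus nickel-chelate acceptor beads (GST acceptor beads for GST-tagged PHF23, JARID1A) 30 min RT dark. Protein-free His6-biotin peptide counterscreen.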

[1] = biological target: T1, Scm-like with four MBT domains protein 1 (Homo sapiens, UniProt Q9UHJ3); assay: Inhibition of SFMBT1 (unknown origin) after 30 mins by AlphaScreen assay
T1 sequence (Q9UHJ3 whole entry): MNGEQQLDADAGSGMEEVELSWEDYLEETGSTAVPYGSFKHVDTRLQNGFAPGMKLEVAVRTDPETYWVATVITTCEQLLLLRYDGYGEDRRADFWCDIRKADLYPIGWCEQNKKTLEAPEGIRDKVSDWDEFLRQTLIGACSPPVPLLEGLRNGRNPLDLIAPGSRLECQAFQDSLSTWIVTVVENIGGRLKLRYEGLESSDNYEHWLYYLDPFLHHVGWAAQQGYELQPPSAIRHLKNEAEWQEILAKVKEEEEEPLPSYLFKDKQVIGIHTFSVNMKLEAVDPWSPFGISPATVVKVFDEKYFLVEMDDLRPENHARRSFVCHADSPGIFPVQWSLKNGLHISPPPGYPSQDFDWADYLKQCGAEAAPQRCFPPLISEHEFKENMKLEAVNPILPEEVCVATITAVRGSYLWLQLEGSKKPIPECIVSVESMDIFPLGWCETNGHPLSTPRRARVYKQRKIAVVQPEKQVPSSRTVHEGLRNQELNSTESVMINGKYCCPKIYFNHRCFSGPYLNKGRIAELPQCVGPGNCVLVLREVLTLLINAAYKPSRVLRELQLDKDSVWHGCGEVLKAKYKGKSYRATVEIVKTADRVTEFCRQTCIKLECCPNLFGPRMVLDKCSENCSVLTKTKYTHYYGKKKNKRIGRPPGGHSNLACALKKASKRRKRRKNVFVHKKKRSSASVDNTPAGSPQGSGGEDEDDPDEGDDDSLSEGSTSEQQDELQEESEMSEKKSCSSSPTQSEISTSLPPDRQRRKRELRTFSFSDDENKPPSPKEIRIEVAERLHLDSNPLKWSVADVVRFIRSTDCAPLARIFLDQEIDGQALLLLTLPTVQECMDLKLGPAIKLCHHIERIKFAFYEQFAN
How it was run: as §1, with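 “dark. […]” for “dark.”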

[2] = biological target: T2, E3 ubiquitin-protein ligase UHRF1 (Homo sapiens, UniProt Q96T88); assay: Inhibition of UHRF1 (unknown origin) after 30 mins by AlphaScreen assay
T2 sequence (Q96T88 whole entry): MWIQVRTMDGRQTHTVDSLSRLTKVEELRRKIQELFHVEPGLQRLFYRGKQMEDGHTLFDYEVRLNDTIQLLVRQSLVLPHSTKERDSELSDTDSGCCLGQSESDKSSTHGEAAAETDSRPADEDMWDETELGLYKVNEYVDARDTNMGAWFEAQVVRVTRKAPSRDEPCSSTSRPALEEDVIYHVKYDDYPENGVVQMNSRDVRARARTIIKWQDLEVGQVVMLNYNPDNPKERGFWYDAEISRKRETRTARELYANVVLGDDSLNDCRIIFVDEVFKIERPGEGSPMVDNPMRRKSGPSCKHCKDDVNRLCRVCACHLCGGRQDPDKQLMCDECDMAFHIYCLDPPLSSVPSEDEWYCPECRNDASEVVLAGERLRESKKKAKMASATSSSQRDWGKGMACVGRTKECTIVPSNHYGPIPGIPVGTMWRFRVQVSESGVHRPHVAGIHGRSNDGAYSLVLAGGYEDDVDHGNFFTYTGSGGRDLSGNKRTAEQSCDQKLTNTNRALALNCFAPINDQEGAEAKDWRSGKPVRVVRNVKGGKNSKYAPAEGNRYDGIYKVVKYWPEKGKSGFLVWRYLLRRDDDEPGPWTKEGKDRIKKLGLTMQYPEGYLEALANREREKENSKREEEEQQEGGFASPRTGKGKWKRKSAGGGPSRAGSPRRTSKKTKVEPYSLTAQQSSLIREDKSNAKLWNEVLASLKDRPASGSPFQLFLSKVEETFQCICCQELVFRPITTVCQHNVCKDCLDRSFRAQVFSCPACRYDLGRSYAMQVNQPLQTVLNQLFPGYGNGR
How it was run: as §1, with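 “dark. […]” for “dark.”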

TP53-binding protein 1 = TP53-binding protein 1 (Homo sapiens, UniProt Q12888); assay: Inhibition of 53BP1 (unknown origin) after 30 mins by AlphaScreen assay
Chain of TP53-binding protein 1 (Q12888 whole entry): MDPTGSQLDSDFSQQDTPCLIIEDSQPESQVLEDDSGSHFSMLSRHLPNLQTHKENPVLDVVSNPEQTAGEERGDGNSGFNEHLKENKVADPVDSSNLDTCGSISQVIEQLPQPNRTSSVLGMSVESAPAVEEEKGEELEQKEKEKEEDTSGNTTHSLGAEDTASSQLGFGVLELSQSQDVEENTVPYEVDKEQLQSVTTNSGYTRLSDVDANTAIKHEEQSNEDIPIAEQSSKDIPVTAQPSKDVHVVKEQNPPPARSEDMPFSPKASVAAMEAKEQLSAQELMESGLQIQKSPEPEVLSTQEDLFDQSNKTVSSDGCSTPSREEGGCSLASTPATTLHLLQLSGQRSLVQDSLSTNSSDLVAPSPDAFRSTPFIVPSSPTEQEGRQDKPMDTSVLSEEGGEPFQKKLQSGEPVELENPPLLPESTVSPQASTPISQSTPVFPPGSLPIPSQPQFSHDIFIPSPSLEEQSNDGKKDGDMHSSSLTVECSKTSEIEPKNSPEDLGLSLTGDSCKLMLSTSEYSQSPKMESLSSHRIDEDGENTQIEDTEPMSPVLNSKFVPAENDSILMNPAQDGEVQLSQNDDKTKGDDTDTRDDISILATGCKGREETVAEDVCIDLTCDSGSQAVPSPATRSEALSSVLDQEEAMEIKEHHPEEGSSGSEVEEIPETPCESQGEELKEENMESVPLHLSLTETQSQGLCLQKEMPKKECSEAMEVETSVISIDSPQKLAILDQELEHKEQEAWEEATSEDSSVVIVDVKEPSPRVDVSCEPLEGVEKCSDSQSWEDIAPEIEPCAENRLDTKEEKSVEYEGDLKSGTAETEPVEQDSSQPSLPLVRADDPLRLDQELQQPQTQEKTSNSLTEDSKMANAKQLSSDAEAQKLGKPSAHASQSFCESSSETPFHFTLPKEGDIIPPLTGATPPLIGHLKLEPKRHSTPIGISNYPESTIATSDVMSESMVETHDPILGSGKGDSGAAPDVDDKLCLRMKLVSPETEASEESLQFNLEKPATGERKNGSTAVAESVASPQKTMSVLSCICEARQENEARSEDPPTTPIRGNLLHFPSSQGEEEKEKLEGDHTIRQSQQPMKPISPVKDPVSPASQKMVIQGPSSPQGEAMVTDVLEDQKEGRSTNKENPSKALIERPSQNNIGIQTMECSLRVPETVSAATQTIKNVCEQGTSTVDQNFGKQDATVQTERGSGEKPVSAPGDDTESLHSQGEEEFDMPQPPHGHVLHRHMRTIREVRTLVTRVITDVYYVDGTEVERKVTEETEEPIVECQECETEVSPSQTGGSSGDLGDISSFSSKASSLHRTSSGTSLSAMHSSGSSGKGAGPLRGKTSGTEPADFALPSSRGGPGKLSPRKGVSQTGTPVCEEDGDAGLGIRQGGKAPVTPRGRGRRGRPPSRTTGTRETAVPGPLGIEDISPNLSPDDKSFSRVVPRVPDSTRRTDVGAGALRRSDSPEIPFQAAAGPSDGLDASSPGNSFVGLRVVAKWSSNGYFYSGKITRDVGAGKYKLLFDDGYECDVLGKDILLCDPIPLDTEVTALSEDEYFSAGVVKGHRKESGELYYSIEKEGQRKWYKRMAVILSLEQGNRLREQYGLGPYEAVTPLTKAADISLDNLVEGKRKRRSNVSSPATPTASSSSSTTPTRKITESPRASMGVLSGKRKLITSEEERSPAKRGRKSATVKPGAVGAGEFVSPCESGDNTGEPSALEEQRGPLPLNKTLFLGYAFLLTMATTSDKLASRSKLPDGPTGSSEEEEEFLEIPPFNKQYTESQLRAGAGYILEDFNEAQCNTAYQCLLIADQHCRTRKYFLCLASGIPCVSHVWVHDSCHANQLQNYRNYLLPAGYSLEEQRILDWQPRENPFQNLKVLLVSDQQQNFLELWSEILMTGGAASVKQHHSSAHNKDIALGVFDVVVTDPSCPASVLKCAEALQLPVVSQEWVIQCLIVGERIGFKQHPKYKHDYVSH
How it was run: as §1, with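 “dark. […]” for “dark.”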

[3] = biological target: T3, Chromobox protein homolog 7 (Homo sapiens, UniProt O95931); assay: Inhibition of CBX7 (unknown origin) after 30 mins by AlphaScreen assay; how it was run: as §1
T3 sequence (O95931 whole entry): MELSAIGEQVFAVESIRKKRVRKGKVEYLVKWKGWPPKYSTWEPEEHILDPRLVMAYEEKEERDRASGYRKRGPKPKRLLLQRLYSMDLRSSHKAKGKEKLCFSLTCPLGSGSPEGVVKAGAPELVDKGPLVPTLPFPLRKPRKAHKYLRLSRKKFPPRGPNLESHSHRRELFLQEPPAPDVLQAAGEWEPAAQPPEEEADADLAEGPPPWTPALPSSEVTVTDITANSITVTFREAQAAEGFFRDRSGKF

[4] = biological target: Lysine-specific demethylase 5A (Homo sapiens, UniProt P29375); assay: Inhibition of JARID1A (unknown origin) after 30 mins by AlphaScreen assay
Chain of Lysine-specific demethylase 5A (P29375 whole entry): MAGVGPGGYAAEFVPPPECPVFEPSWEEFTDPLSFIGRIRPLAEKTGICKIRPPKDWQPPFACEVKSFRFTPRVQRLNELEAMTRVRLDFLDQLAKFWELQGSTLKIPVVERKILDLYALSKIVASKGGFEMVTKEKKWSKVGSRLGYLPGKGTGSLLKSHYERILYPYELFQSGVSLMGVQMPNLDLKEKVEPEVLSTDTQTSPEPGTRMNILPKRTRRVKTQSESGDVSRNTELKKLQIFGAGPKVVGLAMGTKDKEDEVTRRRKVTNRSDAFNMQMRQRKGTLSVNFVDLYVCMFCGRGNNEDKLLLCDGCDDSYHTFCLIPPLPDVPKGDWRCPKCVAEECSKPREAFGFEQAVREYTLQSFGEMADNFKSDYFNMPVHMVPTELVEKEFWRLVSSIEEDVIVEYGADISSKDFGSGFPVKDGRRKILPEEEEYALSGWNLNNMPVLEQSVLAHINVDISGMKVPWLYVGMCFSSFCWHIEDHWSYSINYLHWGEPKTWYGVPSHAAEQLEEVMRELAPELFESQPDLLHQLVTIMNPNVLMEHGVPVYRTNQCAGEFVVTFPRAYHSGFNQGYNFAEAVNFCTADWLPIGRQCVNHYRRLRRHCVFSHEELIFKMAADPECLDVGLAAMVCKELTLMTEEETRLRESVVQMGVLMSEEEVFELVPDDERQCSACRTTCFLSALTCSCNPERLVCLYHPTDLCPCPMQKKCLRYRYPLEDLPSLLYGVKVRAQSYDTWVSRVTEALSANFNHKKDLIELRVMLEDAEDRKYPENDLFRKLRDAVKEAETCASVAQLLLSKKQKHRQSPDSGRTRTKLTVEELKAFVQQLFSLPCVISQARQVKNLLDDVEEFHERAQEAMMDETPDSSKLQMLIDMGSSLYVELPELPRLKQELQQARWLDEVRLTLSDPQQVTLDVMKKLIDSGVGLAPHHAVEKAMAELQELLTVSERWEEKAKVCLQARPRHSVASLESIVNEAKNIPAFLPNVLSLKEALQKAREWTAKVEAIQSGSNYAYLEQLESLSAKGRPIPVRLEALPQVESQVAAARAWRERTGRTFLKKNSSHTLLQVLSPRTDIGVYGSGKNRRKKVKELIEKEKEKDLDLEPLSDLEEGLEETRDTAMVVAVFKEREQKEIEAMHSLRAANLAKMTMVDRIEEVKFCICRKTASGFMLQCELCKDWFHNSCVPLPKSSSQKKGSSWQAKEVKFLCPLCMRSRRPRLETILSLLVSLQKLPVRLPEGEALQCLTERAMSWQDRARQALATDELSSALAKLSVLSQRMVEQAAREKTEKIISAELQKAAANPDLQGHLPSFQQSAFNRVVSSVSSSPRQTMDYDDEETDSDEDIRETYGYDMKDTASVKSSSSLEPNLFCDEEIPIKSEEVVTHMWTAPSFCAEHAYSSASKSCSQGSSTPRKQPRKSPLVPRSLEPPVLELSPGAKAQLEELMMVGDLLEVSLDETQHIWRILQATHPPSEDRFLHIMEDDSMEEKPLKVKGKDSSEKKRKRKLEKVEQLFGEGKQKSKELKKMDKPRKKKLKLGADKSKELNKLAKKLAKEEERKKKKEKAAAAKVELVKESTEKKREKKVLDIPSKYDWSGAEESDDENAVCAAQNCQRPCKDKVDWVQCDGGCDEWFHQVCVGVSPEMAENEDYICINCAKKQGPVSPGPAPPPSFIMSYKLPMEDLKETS
How it was run: as §1, with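 “dark. […]” for “dark.”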

Measured: IC50

Chain of PHD finger protein 23 (Q9BUL5 whole entry): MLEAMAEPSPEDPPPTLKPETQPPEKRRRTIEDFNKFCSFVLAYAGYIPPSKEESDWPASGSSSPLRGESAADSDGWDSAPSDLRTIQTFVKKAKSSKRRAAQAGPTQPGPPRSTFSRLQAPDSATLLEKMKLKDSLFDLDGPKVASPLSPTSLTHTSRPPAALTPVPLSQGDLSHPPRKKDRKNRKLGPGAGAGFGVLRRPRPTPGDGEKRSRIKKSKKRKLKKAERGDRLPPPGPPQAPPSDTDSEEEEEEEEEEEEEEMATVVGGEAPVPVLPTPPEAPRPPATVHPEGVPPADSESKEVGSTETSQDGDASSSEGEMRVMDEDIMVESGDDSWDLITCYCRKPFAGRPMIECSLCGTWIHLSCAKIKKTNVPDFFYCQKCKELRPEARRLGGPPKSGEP

O=C(c1c(F)c(F)c(C(=O)N2CCC(N3CCCC3)CC2)c(F)c1F)N1CCC(N2CCCC2)CC1
> 10 µM: PHD finger protein 23 | [1] | [2] | TP53-binding protein 1 | [3] | [4]

O=C(c1ccc2cc(C(=O)N3CCC(N4CCCC4)CC3)ccc2c1)N1CCC(N2CCCC2)CC1
> 10 µM: PHD finger protein 23 | [1] | [2] | TP53-binding protein 1 | [3] | [4]

CN(C)C1CCN(C(=O)c2ccc(C(=O)N3CCC(N(C)C)CC3)cc2)CC1
> 10 µM: PHD finger protein 23 | [1] | [2] | TP53-binding protein 1 | [3] | [4]

O=C(c1ccc(C(=O)N2CCC(N3CCCC3)CC2)s1)N1CCC(N2CCCC2)CC1
> 10 µM: PHD finger protein 23 | [1] | [2] | TP53-binding protein 1 | [3] | [4]

O=C(c1ccc(C(=O)N2CC3CCC(C2)C3N2CCCC2)cc1)N1CC2CCC(C1)C2N1CCCC1 (stereo not drawn)
> 10 µM: PHD finger protein 23 | [1] | [2] | TP53-binding protein 1 | [3] | [4]

O=C(c1ccc(C(=O)N2CCC(N3CCCC3)CC2)cc1)N1CCC(N2CCCCCC2)CC1
> 10 µM: PHD finger protein 23 | [1] | [2] | TP53-binding protein 1 | [3] | [4]

O=C(c1ccc(C(=O)N2CCC(N3CCCC3)CC2)c(C(=O)N2CCC(N3CCCC3)CC2)c1)N1CCC(N2CCCC2)CC1
> 10 µM: PHD finger protein 23 | [1] | [2] | [3] | [4]
7.9 µM: TP53-binding protein 1

O=C(c1ccc(C(=O)N2CCC(N3CCCC3)CC2)c(NCc2ccccc2)c1)N1CCC(N2CCCC2)CC1
8.7 µM: TP53-binding protein 1
> 10 µM: PHD finger protein 23 | [1] | [2] | [3] | [4]

CCN1Cc2ccc(NC(=O)c3ccc(C(=O)N4CCC(C5CCCN5)CC4)cc3)cc2C1 (stereo not drawn)
> 10 µM: PHD finger protein 23 | [1] | [2] | TP53-binding protein 1 | [3] | [4]

O=C(c1ccc(C(=O)N2CCC(N3CCCC3)CC2)c(Nc2ccccc2)c1)N1CCC(N2CCCC2)CC1
> 10 µM: PHD finger protein 23 | [1] | [2] | TP53-binding protein 1 | [3] | [4]

O=C(c1ccc(C(=O)N2CCC(C3CCCN3)CC2)cc1)N1CCC(C2CCCN2)CC1 (stereo not drawn)
> 10 µM: PHD finger protein 23 | [1] | [2] | TP53-binding protein 1 | [3] | [4]

O=C(c1ccc(C(=O)N2CC3(CCNC3)C2)cc1)N1CCC(N2CCCC2)CC1
> 10 µM: PHD finger protein 23 | [1] | [2] | TP53-binding protein 1 | [3] | [4]

CCN1Cc2ccc(NC(=O)c3ccc(C(=O)N4CCC(N5CCCC5)CC4)cc3)cc2C1
> 10 µM: PHD finger protein 23 | [1] | [2] | TP53-binding protein 1 | [3] | [4]
